The record followed here is ChEMBL document CHEMBL4371092, “3,4- seco-Norclerodane Diterpenoids from the Roots of Polyalthia laui” (J Nat Prod, 2019).

Data set [1] can be described thus: Cytotoxicity against human C8166 cells after 72 hrs by MTT assay. Format: cell-based. In short, it runs like this:
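C8166 cells were tested for cytotoxicity by MTT assay, with CC50 defined as the 50% cytotoxic concentration.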
On the technique in general: Tetrazolium dyes change colour on reduction, which living cells bring about.

Another data set concerns A549. Put plainly: Cytotoxicity against human A549 cells after 72 hrs by MTT assay. Format: cell-based. As to conditions: A549, 72 h. Put shortly: (§1)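 Human tumour lines MCF7 (breast), HeLa (cervical carcinoma) and A549 (lung adenocarcinoma) were tested by MTT assay for cytotoxicity, with doxorubicin as the positive control.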
Data set [2] concerns Human immunodeficiency virus 1. Put plainly: Antiviral activity against HIV1 3B infected in human MT4 cells assessed as reduction in virus-induced cytopathic effect by measuring number of syncytia after 3 days by inverted microscopic method. Format: functional, organism-based. The settings on record: Human immunodeficiency virus 1, 3B, MT4, 72 h. In short, it runs like this: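 Anti-HIV-1 activity was scored as inhibition of viral cytopathic effect, and EC50 was taken as the 50% effective concentration. AZT (3′-azido-3′-deoxythymidine) was run as the positive control.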

The nature of data set [3]: Therapeutic index, ratio of CC50 for human C8166 cells to EC50 for HIV1 3B infected in human MT4 cells. As to conditions: read-out: Ratio CC50/EC50. The format is toxicity, cell-based. Put shortly:
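TI was computed as CC50/EC50. CC50 came from an MTT cytotoxicity assay on C8166 cells, and EC50 from inhibition of HIV-1 cytopathic effect, with AZT as the positive control.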

In the next data set the test system is MCF7. Put plainly: Cytotoxicity against human MCF7 cells after 72 hrs by MTT assay. The format is cell-based. The settings on record: MCF7, 72 h. In short, it runs like this: as §1
Another data set has as its system HeLa. Put plainly: Cytotoxicity against human HeLa cells after 72 hrs by MTT assay. The format is cell-based. In short, it runs like this: as §1

The term CC50 denotes the concentration giving 50% cytotoxicity. Low values mean greater toxicity to the cells, high ones lower toxicity to the cells. Usually IC50 stands for the concentration that gives 50% inhibition. Low readings indicate greater potency in that assay, high ones weaker potency in that assay. A word on the EC50: it is the concentration at which the effect is half-maximal. The molecule `C[C@@H]1CC[C@@]2(C)C(C(=O)O)=CCC[C@@H]2[C@@]1(C)CC/C(=C\C(=O)O)C(=O)O` displayed a CC50 at 72 h in data set [1] of more than 200 µM. Besides, the IC50 in the data set with A549, in the data set with MCF7 and in the data set on HeLa was more than 10 µM in each case. Also, the concentration for a half-maximal effect (EC50) in data set [2] was determined as 19.8 µM. For the same molecule, the selectivity ratio in data set [3] is more than 16.4.
Take `CC(=O)[C@]1(C)CC[C@@H](C)[C@](C)(CC/C(C)=C/C(=O)O)[C@H]1CC(=O)O`: in data set [1], the half-maximal cytotoxic concentration (CC50) at 72 h was more than 200 µM. The IC50 with A549, in the data set with MCF7 and in the data set with HeLa was more than 10 µM each time. In addition, the 50% effective concentration (EC50) in data set [2] amounted to 12.2 µM. Further, in data set [3], the selectivity ratio was more than 16.4.
`CC1=CC(=O)C[C@@H]2[C@@](C)(CC/C(=C\C(=O)O)C(=O)O)[C@H](C)CC[C@@]12C`: the 50% cytotoxic concentration (CC50) at 72 h in data set [1] was more than 200 µM. Moreover, the half-inhibitory concentration (IC50) in the data set on A549, in the data set with MCF7 and in the data set with HeLa was more than 10 µM in each case. Moreover, in data set [2], the EC50 worked out at 35.2 µM. For the same molecule, the selectivity ratio in data set [3] was more than 5.7.
`Cc1cn([C@H]2C[C@H](N=[N+]=[N-])[C@@H](CO)O2)c(=O)[nH]c1=O` [ZIDOVUDINE]: half-maximal cytotoxicity in data set [1] (CC50 at 72 h) was put at 5230 µM. Further, in data set [2], the 50% effective concentration (EC50) came out at 0.02 µM. Moreover, the selectivity ratio in data set [3] stood at 338000.
In the case of `CC1=C(C(=O)O)C[C@@H]2[C@@](C)(CC/C(=C/C(=O)O)CO)[C@H](C)CC[C@@]12C`, the half-maximal cytotoxic concentration (CC50) at 72 h in data set [1] is more than 200 µM. Also, the IC50 in the data set on A549, in the data set with MCF7 and with HeLa was more than 10 µM each time. Besides, the concentration giving a half-maximal response (EC50) in data set [2] was 23.1 µM. Also, the selectivity ratio in data set [3] was more than 8.5.
`CO[C@@H]1OC(=O)C=C1CC[C@@]1(C)[C@H](C)CC[C@@]2(C)C(C)=C(C=O)C[C@H]12` had a half-maximal cytotoxic concentration (CC50) at 72 h in data set [1] of more than 200 µM. Moreover, the IC50 in the data set with A549, in the data set on MCF7 and in the data set with HeLa was more than 10 µM each time. For the same molecule, the concentration giving a half-maximal response (EC50) in data set [2] worked out at 16.8 µM. Further, the selectivity ratio in data set [3] was more than 11.9.
For the molecule `C/C(=C\C(=O)O)CC[C@@]1(C)[C@H](C)CC[C@]2(C)[C@@H]1CC[C@@H](O)[C@]2(C)O`, the 50% cytotoxic concentration (CC50) at 72 h in data set [1] is more than 200 µM. Besides, the IC50 with A549, with MCF7 and with HeLa was more than 10 µM each time. Further, the EC50 in data set [2] amounted to 27.4 µM. Besides, in data set [3], the selectivity ratio was more than 7.3.
